Source: ChEMBL document CHEMBL1122050, “Synthesis of prostanoids with bicyclo[2.2.1]heptane, bicyclo[3.1.1]heptane, and bicyclo[2.2.2]octane ring systems. Activities of 15-hydroxy epimers on human platelets” (J Med Chem, 1982)
Active and inactive are the calls of the source.

What was measured:
[1] = species on record: Homo sapiens; test: Compound was evaluated for aggregation properties on human platelets at 1.3 uM; Irreversible; type: functional
Procedure, shortened: (§1)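 Citrated human platelet-rich plasma mixed with Krebs solution and 0.9% NaCl, preincubated 2 min at 37 °C. Aggregation recorded in a Born-type aggregometer. The value is the concentration giving a primary aggregation response of 20 chart-recorder units; irreversible aggregation corresponds to 80–90 units. Each value is the mean of single determinations on PRP from at least three donors.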

[2] = species on record: Homo sapiens; test: Compound was evaluated for aggregation properties on human platelets at 6.2 uM; Irreversible; type: functional; procedure, shortened: as §1
[3] = species on record: Homo sapiens; test: Compound was evaluated for aggregation properties on human platelets at 10/1.3 uM (Dose ratio defined as the ratio of the concentrations of the agonist producing recorder unit responses in the presence and in the absence of the inhibitor); Inhibition; type: functional
[4] = species on record: Homo sapiens; test: Compound was evaluated for aggregation properties on human platelets at 0.31 uM; Irreversible; type: functional; procedure, shortened: as §1
[5] = species on record: Homo sapiens; test: Compound was evaluated for aggregation properties on human platelets at 80 uM (highest concentration tested); No effect; type: functional, organism-based
[6] = species on record: Homo sapiens; test: Compound was evaluated for aggregation properties on human platelets at 20 uM (highest concentration tested); No effect; type: functional, organism-based
[7] = species on record: Homo sapiens; test: Compound was evaluated for aggregation properties on human platelets at 15 uM; Reversible; type: functional; procedure, shortened: as §1
[8] = species on record: Homo sapiens; test: Compound was evaluated for aggregation properties on human platelets at 80 uM (highest concentration tested); Shape change only; type: functional, organism-based
[9] = species on record: Homo sapiens; test: Compound was evaluated for aggregation properties on human platelets at 10 uM (highest concentration tested); No effect; type: functional, organism-based
[10] = species on record: Homo sapiens; test: Compound was evaluated for aggregation properties on human platelets at 0.26 uM; Irreversible; type: functional; procedure, shortened: as §1
[11] = species on record: Homo sapiens; test: Compound was evaluated for aggregation properties on human platelets at 10/1.4 uM (Dose ratio defined as the ratio of the concentrations of the agonist producing recorder unit responses in the presence and in the absence of the inhibitor); Inhibition; type: functional
[12] = species on record: Homo sapiens; test: Compound was evaluated for aggregation properties on human platelets at 1.7 uM; Irreversible; type: functional; procedure, shortened: as §1
[13] = species on record: Homo sapiens; test: Compound was evaluated for aggregation properties on human platelets at 0.14 uM; Irreversible; type: functional; procedure, shortened: as §1
[14] = species on record: Homo sapiens; test: Compound was evaluated for aggregation properties on human platelets at 10/25 uM (Dose ratio defined as the ratio of the concentrations of the agonist producing recorder unit responses in the presence and in the absence of the inhibitor); Inhi bition; type: functional, organism-based
[15] = species on record: Homo sapiens; test: Compound was evaluated for aggregation properties on human platelets at 2.5/4.8 uM (Dose ratio defined as the ratio of the concentrations of the agonist producing recorder unit responses in the presence and in the absence of the inhibitor); In hibition; type: functional, organism-based
[16] = species on record: Homo sapiens; test: Compound was evaluated for aggregation properties on human platelets at 10/2.9 uM (Dose ratio defined as the ratio of the concentrations of the agonist producing recorder unit responses in the presence and in the absence of the inhibitor); Inhibition; type: functional
[17] = species on record: Homo sapiens; test: Compound was evaluated for aggregation properties on human platelets at 10/1.5 uM (Dose ratio defined as the ratio of the concentrations of the agonist producing recorder unit responses in the presence and in the absence of the inhibitor); Inhi bition
[18] = species on record: Homo sapiens; test: Compound was evaluated for aggregation properties on human platelets at 3.5 uM; Irreversible; type: functional; procedure, shortened: as §1
[19] = species on record: Homo sapiens; test: Compound was evaluated for aggregation properties on human platelets at 0.72 uM; Irreversible; type: functional; procedure, shortened: as §1
[20] = species on record: Homo sapiens; test: Compound was evaluated for aggregation properties on human platelets at 20 uM (highest concentration tested); Shape change only; type: functional, organism-based
[21] = species on record: Homo sapiens; test: Compound was evaluated for aggregation properties on human platelets at 0.23 uM; Irreversible.; type: functional; procedure, shortened: as §1
[22] = species on record: Homo sapiens; test: Compound was evaluated for aggregation properties on human platelets at 5 uM; Reversible; type: functional; procedure, shortened: as §1
[23] = species on record: Homo sapiens; test: Compound was evaluated for aggregation properties on human platelets at 0.19 uM; Irreversible; type: functional; procedure, shortened: as §1

## O=C(O)CCC/C=C\C[C@H]1C2CCC(C2)[C@@H]1/C=C/[C@H](O)COc1ccc(F)cc1 (some centres undefined)
[1]
  Aggregation response: Irreversible

## CCCCC[C@](C)(O)/C=C/[C@H]1C2CCC(C2)[C@@H]1C/C=C\CCCC(=O)O (some centres undefined)
[2]
  Aggregation response: Irreversible

## CCCCC[C@@](C)(O)/C=C/[C@H]1C2CCC(C2)[C@@H]1C/C=C\CCCC(=O)O (some centres undefined)
[3]
  Aggregation response: Inhibition

## CC1(C)C2CC1[C@H](C/C=C\CCCC(=O)O)[C@H]2/C=C/[C@@H](O)COc1ccc(F)cc1 (some centres undefined)
[4]
  Aggregation response: Irreversible

## O=C(O)CCC/C=C\C[C@H]1C2C=CC(C2)[C@@H]1/C=C/[C@H](O)CCc1ccc(Cl)cc1 (some centres undefined)
[5]
  Aggregation response: inactive

## CCCCCC(=O)/C=C/[C@H]1C2COC(C2)[C@@H]1C/C=C\CCCC(=O)O (some centres undefined)
[6]
  Aggregation response: inactive

## CCCCC[C@H](O)/C=C/[C@H]1C2CCC(C2)[C@@H]1C/C=C\CCCC(=O)O (some centres undefined)
[7]
  Aggregation response: Reversible

## O=C(O)CCC/C=C\C[C@H]1C2C=CC(C2)[C@@H]1/C=C/[C@@H](O)CCc1ccc(Cl)cc1 (some centres undefined)
[8]
  Aggregation response: Shape change only

## CCCCC[C@H](O)/C=C/[C@H]1C2CCC(CC2)[C@@H]1C/C=C\CCCC(=O)O
[1]
  Aggregation response: Irreversible

## O=C(O)CCC/C=C\C[C@H]1C2C=CC(C2)[C@@H]1/C=C/C(=O)COc1ccc(F)cc1 (some centres undefined)
[9]
  Aggregation response: inactive

## CCCCC[C@H](O)/C=C/[C@H]1C2COC(C2)[C@@H]1C/C=C\CCCC(=O)O (some centres undefined)
[10]
  Aggregation response: Irreversible

## CCCCC[C@@H](O)/C=C/[C@H]1C2CC([C@@H]1C/C=C\CCCC(=O)O)C2(C)C (some centres undefined)
[11]
  Aggregation response: Inhibition

## O=C(O)CCC/C=C\C[C@H]1C2C=CC(C2)[C@@H]1/C=C/[C@H](O)COc1ccc(F)cc1 (some centres undefined)
[12]
  Aggregation response: Irreversible

## O=C(O)CCC/C=C\C[C@H]1C2CCC(C2)[C@@H]1/C=C/[C@@H](O)COc1ccc(F)cc1 (some centres undefined)
[13]
  Aggregation response: Irreversible

## CCCCC[C@H](O)/C=C/[C@H]1C2CC([C@@H]1C/C=C\CCCC(=O)O)C2(C)C (some centres undefined)
[14]
  Aggregation response: Inhibition
[15]
  Aggregation response: Inhibition

## CCCCC[C@@H](O)/C=C/[C@H]1C2CCC(CC2)[C@@H]1C/C=C\CCCC(=O)O
[16]
  Aggregation response: Inhibition

## CCCCC[C@@H](O)/C=C/[C@H]1C2CCC(C2)[C@@H]1C/C=C\CCCC(=O)O (some centres undefined)
[17]
  Aggregation response: Inhibition

## O=C(O)CCC/C=C\C[C@H]1C2CCC(C2)[C@@H]1/C=C/[C@H](O)COc1ccc(Cl)cc1 (some centres undefined)
[18]
  Aggregation response: Irreversible

## O=C(O)CCC/C=C\C[C@H]1C2CCC(C2)[C@@H]1/C=C/[C@@H](O)COc1ccc(Cl)cc1 (some centres undefined)
[19]
  Aggregation response: Irreversible

## CCCCC[C@@H](O)/C=C/[C@H]1C2COC(C2)[C@@H]1C/C=C\CCCC(=O)O (some centres undefined)
[20]
  Aggregation response: Shape change only

## CCCCC[C@H](O)/C=C/[C@H]1C2CC(CO2)[C@@H]1C/C=C\CCCC(=O)O (some centres undefined)
[21]
  Aggregation response: Irreversible

## CC1(C)C2CC1[C@H](C/C=C\CCCC(=O)O)[C@H]2/C=C/[C@H](O)COc1ccc(F)cc1 (some centres undefined)
[22]
  Aggregation response: Reversible

## O=C(O)CCC/C=C\C[C@H]1C2C=CC(C2)[C@@H]1/C=C/[C@@H](O)COc1ccc(F)cc1 (some centres undefined)
[23]
  Aggregation response: Irreversible
